Experiments:
[1] = Cytotoxicity against mouse ID8 cells overexpressing biotin receptor assessed as growth inhibition after 24 hrs by MTT assay; format: functional, cell-based
[2] = test system: L1210; assay: Cytotoxicity against mouse L1210 cells overexpressing folate receptor assessed as growth inhibition after 24 hrs by MTT assay; format: functional, cell-based
Method in brief: (§1)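 Conjugate was incubated with cells for 24 h at 37 °C, then removed by PBS washing. GSH-OEt (6 equiv to conjugate) in medium was added to release drug, followed by a further 48 h at 37 °C (72 h total). Read-out was MTT at 570 nm. IC50 came from a four-parameter logistic fit, in triplicate.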

[3] = Cytotoxicity against human WI38 cells overexpressing biotin receptor assessed as growth inhibition after 72 hrs by MTT assay; format: functional, cell-based; details: wi-38
Method in brief: (§2)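 Continuous 72 h exposure at 37 °C. Cells were seeded at 0.5–1.5 × 10^4 per well, and adherent lines were left to settle overnight before the medium was refreshed. DMSO was ≤1%. Read-out was MTT (0.5 mg/mL, 3 h), with formazan dissolved in 0.1 N HCl/2-propanol plus 10% Triton X-100 and absorbance read at 570 nm. IC50 came from a four-parameter logistic fit, in triplicate.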

[4] = test system: MX1; assay: Cytotoxicity against human MX1 cells overexpressing biotin receptor assessed as growth inhibition after 24 hrs by MTT assay; format: functional, cell-based; method in brief: as §1
[5] = test system: MX1; assay: Cytotoxicity against human MX1 cells overexpressing biotin receptor assessed as growth inhibition after 72 hrs by MTT assay; format: functional, cell-based; method in brief: as §2
[6] = test system: MCF7; assay: Cytotoxicity against human MCF7 cells overexpressing biotin receptor assessed as growth inhibition after 72 hrs by MTT assay; format: functional, cell-based; method in brief: as §2
[7] = test system: MCF7; assay: Cytotoxicity against human MCF7 cells overexpressing biotin receptor assessed as growth inhibition after 24 hrs by MTT assay; format: functional, cell-based; method in brief: as §1
[8] = test system: L1210; assay: Cytotoxicity against mouse L1210 cells overexpressing folate receptor assessed as growth inhibition after 72 hrs by MTT assay; format: functional, cell-based; method in brief: as §2
[9] = Cytotoxicity against mouse ID8 cells overexpressing biotin receptor assessed as growth inhibition after 72 hrs by MTT assay; format: functional, cell-based; method in brief: as §2
[10] = test system: MCF7; assay: Drug uptake in human MCF7 cells at 10 uM after 10 hrs by confocal fluorescence microscopy analysis; format: ADME, cell-based; details: mcf7, 10 h
Method in brief: (§3)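 Cells were incubated with 10 μM conjugate at 37 °C for 10 h, washed thoroughly, and resuspended in PBS. Internalization was imaged by confocal microscopy using camptothecin's intrinsic fluorescence.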

[11] = Drug uptake in mouse ID8 cells at 10 uM after 10 hrs by confocal fluorescence microscopy analysis; format: ADME, cell-based; details: id8, 10 h; method in brief: as §3
[12] = test system: L1210; assay: Cytotoxicity against mouse L1210 cells overexpressing biotin receptor assessed as growth inhibition after 72 hrs by MTT assay; details: L1210, 72 h
[13] = Cytotoxicity against human WI38 cells assessed as growth inhibition after 72 hrs by MTT assay; details: WI-38, 72 h
[14] = test system: MCF7; assay: Cytotoxicity against human MCF7 cells overexpressing biotin receptor assessed as growth inhibition at 1:1 compound to camptothecin ratio after 72 hrs by MTT assay in presence of camptothecin; format: functional, cell-based; details: MCF7, 72 h
Method in brief: (§4)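 Cells were exposed simultaneously to an equimolar taxoid/camptothecin mixture for 72 h at 37 °C. Viability was read by MTT (0.5 mg/mL, 3 h, absorbance 570 nm). IC50 came from a four-parameter logistic fit of viability against concentration, in triplicate.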

[15] = test system: MCF7; assay: Cytotoxicity against human MCF7 cells overexpressing biotin receptor assessed as growth inhibition pretreated for 24 hrs with camptothecin then incubated for 48 hrs by MTT assay in presence of camptothecin; format: functional, cell-based
Method in brief: (§5)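 Cells were seeded at 8000–10000 per well and preincubated 24 h. Camptothecin serial dilutions were given first for 24 h at 37 °C. An equimolar amount of taxoid was then added for a further 48 h at 37 °C. Viability was read by MTT at 570 nm, and IC50 came from a four-parameter logistic fit, in triplicate.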

[16] = test system: MCF7; assay: Cytotoxicity against human MCF7 cells overexpressing biotin receptor assessed as growth inhibition treated for 24 hrs then incubated 48 hrs with camptothecin by MTT assay in presence of camptothecin; format: functional, cell-based
Method in brief: (§6)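 Cells were seeded at 8000–10000 per well and preincubated 24 h. Taxoid was given first for 24 h at 37 °C. An equimolar amount of camptothecin was then added for another 48 h at 37 °C. Viability was read by MTT at 570 nm, and IC50 came from a four-parameter logistic fit, in triplicate.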

[17] = Cytotoxicity against mouse ID8 cells overexpressing biotin receptor assessed as growth inhibition treated for 24 hrs then incubated 48 hrs with camptothecin by MTT assay in presence of camptothecin; format: functional, cell-based; method in brief: as §6
[18] = test system: L1210; assay: Cytotoxicity against mouse L1210 cells overexpressing folate receptor assessed as growth inhibition pretreated for 24 hrs with camptothecin then incubated for 48 hrs by MTT assay in presence of camptothecin; format: functional, cell-based; method in brief: as §5
[19] = test system: MX1; assay: Cytotoxicity against human MX1 cells overexpressing biotin receptor assessed as growth inhibition at 1:1 compound to camptothecin ratio after 72 hrs by MTT assay in presence of camptothecin; format: functional, cell-based; details: MX1, 72 h; method in brief: as §4
[20] = test system: L1210; assay: Cytotoxicity against mouse L1210 cells overexpressing folate receptor assessed as growth inhibition treated for 24 hrs then incubated 48 hrs with camptothecin by MTT assay in presence of camptothecin; format: functional, cell-based; method in brief: as §6
[21] = Cytotoxicity against mouse ID8 cells overexpressing biotin receptor assessed as growth inhibition at 1:1 compound to camptothecin ratio after 72 hrs by MTT assay in presence of camptothecin; format: functional, cell-based; details: ID8, 72 h; method in brief: as §4
[22] = test system: MX1; assay: Cytotoxicity against human MX1 cells overexpressing biotin receptor assessed as growth inhibition pretreated for 24 hrs with camptothecin then incubated for 48 hrs by MTT assay in presence of camptothecin; format: functional, cell-based; method in brief: as §5
[23] = Cytotoxicity against mouse ID8 cells overexpressing biotin receptor assessed as growth inhibition pretreated for 24 hrs with camptothecin then incubated for 48 hrs by MTT assay in presence of camptothecin; format: functional, cell-based; method in brief: as §5
[24] = test system: MX1; assay: Cytotoxicity against human MX1 cells overexpressing biotin receptor assessed as growth inhibition treated for 24 hrs then incubated 48 hrs with camptothecin by MTT assay in presence of camptothecin; format: functional, cell-based; method in brief: as §6
[25] = test system: L1210; assay: Cytotoxicity against mouse L1210 cells overexpressing folate receptor assessed as growth inhibition at 1:1 compound to camptothecin ratio after 72 hrs by MTT assay in presence of camptothecin; format: functional, cell-based; details: L1210, 72 h; method in brief: as §4

Row | SMILES | IC50 ([1]; id8) [nM] | IC50 ([2]; l1210) [nM] | IC50 [3] [nM] | IC50 ([4]; mx1) [nM] | IC50 ([5]; mx1) [nM] | IC50 ([6]; mcf7) [nM] | IC50 ([7]; mcf7) [nM] | IC50 [8] [nM] | IC50 ([9]; id8) [nM] | IC50 [12] [nM] | IC50 ([5]; Homo sapiens, MX1, 72 h) [nM] | IC50 ([6]; Homo sapiens, MCF7, 72 h) [nM] | IC50 ([9]; Mus musculus, ID8, 72 h) [nM] | IC50 [13] [nM] | also measured
1 | CC(=O)O[C@@]12CCO[C@@H]1C[C@H](O)[C@@]1(C)C(=O)[C@H](OC(=O)C3CC3)C3=C(C)[C@@H](OC(=O)[C@H](OC(=O)Cc4ccccc4SSC(C)CCC(=O)NCCNc4nc(NCCOCCOCCOCCNC(=O)CCCC[C@@H]5SC[C@@H]6NC(=O)N[C@@H]65)nc(NCc5cn(CCOCCOCCOCCNC(=O)CCC(C)SSc6ccccc6CC(=O)Oc6ccccc6)nn5)n4)[C@H](C=C(C)C)NC(=O)OC(C)(C)C)C[C@@](O)([C@@H](OC(=O)c4ccccc4)[C@H]21)C3(C)C (stereo not given in full) | 15.6 | 14.4 | 941 | 23.6 | 66.9 | 23.1 | 9.9 | 50.9 | 26.7 |  |  |  |  |  | 
2 | CC[C@@]1(OC(=O)Cc2ccccc2SSC(C)CCC(=O)NCCOCCOCCOCCn2cc(CNc3nc(NCCNC(=O)CCC(C)SSc4ccccc4CC(=O)Oc4ccccc4)nc(NCCOCCOCCOCCNC(=O)CCCC[C@@H]4SC[C@@H]5NC(=O)N[C@@H]54)n3)nn2)C(=O)OCc2c1cc1n(c2=O)Cc2cc3ccccc3nc2-1 (stereo not given in full) | 2390 | 177 | 1440 | > 5000 | > 5000 | 1260 | 538 | 319 | > 5000 |  |  |  |  |  | 
3 | CC[C@@]1(OC(=O)Cc2ccccc2SSC(C)CCC(=O)NCCOCCOCCOCCn2cc(CNc3nc(NCCNC(=O)CCC(C)SSc4ccccc4CC(=O)O[C@@H](C(=O)O[C@H]4C[C@@]5(O)[C@@H](OC(=O)c6ccccc6)[C@@H]6[C@]7(OC(C)=O)CCO[C@@H]7C[C@H](O)[C@@]6(C)C(=O)[C@H](OC(=O)C6CC6)C(=C4C)C5(C)C)[C@H](C=C(C)C)NC(=O)OC(C)(C)C)nc(NCCOCCOCCOCCNC(=O)CCCC[C@@H]4SC[C@@H]5NC(=O)N[C@@H]54)n3)nn2)C(=O)OCc2c1cc1n(c2=O)Cc2cc3ccccc3nc2-1 (stereo not given in full) |  |  |  |  |  |  |  |  |  | 39.1 | 51.7 | 19 | 23.4 | 742 | Drug uptake [10]: Active; IC50 ([1]; Mus musculus, ID8, 24 h): 5.7 nM; IC50 ([2]; Mus musculus, L1210, 24 h): 7.4 nM; Drug uptake [11]: Active; IC50 ([4]; Homo sapiens, MX1, 24 h): 9.8 nM; IC50 ([7]; Homo sapiens, MCF7, 24 h): 3.2 nM
4 | CC(=O)O[C@@]12CCO[C@@H]1C[C@H](O)[C@@]1(C)C(=O)[C@H](OC(=O)C3CC3)C3=C(C)[C@@H](OC(=O)[C@H](O)[C@H](C=C(C)C)NC(=O)OC(C)(C)C)C[C@@](O)([C@@H](OC(=O)c4ccccc4)[C@H]21)C3(C)C |  |  |  |  |  |  |  |  |  | 2.14 | 2.01 | 0.44 | 1.11 | 5.89 | IC50 [14]: 0.4 nM; IC50 [15]: 79.2 nM; IC50 [16]: 0.33 nM; IC50 [17]: 0.96 nM; IC50 [18]: 949 nM; IC50 [19]: 1.88 nM; IC50 [20]: 3.51 nM; IC50 [21]: 1.02 nM; IC50 [22]: > 5000 nM; IC50 [23]: 110 nM; IC50 [24]: 1.98 nM; IC50 [25]: 4.14 nM
5 | CC[C@@]1(O)C(=O)OCc2c1cc1n(c2=O)Cc2cc3ccccc3nc2-1 [CAMPTOTHECIN] |  |  |  |  |  |  |  |  |  | 510 | 1700 | 65.1 | 474 | 786 | 
6 | CC[C@@]1(OC(=O)CCC(=O)NCCOCCOCCOCCn2cc(CNc3nc(NCCNC(=O)CCC(C)SSc4ccccc4CC(=O)O[C@@H](C(=O)O[C@H]4C[C@@]5(O)[C@@H](OC(=O)c6ccccc6)[C@@H]6[C@]7(OC(C)=O)CCO[C@@H]7C[C@H](O)[C@@]6(C)C(=O)[C@H](OC(=O)C6CC6)C(=C4C)C5(C)C)[C@H](C=C(C)C)NC(=O)OC(C)(C)C)nc(NCCOCCOCCOCCNC(=O)CCCC[C@@H]4SC[C@@H]5NC(=O)N[C@@H]54)n3)nn2)C(=O)OCc2c1cc1n(c2=O)Cc2cc3ccccc3nc2-1 (stereo not given in full) | 10.3 | 13.7 | 868 | 20.8 | 65.1 | 21.1 | 9.4 | 42.5 | 25.6 |  |  |  |  |  | 

— ChEMBL document CHEMBL3297681, “Design, synthesis, and biological evaluations of tumor-targeting dual-warhead conjugates for a taxoid-camptothecin combination chemotherapy” (J Med Chem, 2014)
